In ChEMBL document CHEMBL1156002, “Synthesis, Raman, FT-IR, NMR spectroscopic characterization, antimicrobial activity, cytotoxicity and DNA binding of new mixed aza-oxo-thia macrocyclic compounds” (2009):
Values after ≈ are worked out from the molar mass of the structure shown. Active and inactive are the calls of the source. The rule behind the calls is not given here.

What was measured:
[1] = system: Escherichia coli; experiment: Antibacterial activity against Escherichia coli ATCC 11230 after 24 hrs by broth micro dilution method; format: functional; conditions: ATCC 11230, 24 h
[2] = system: Staphylococcus aureus; experiment: Antibacterial activity against Staphylococcus aureus ATCC 6538 after 24 hrs by broth micro dilution method; format: functional; conditions: ATCC 6538, 24 h
[3] = system: Klebsiella pneumoniae; experiment: Antibacterial activity against Klebsiella pneumoniae UC57 after 24 hrs by broth micro dilution method; format: functional; conditions: UC57, 24 h
[4] = system: Bacillus cereus; experiment: Antibacterial activity against Bacillus cereus ATCC 7064 after 24 hrs by broth micro dilution method; format: functional; conditions: ATCC 7064, 24 h
[5] = system: Mycolicibacterium smegmatis; experiment: Antibacterial activity against Mycobacterium smegmatis CCM 2067 after 24 hrs by broth micro dilution method; format: functional; conditions: CCM 2067, 24 h
[6] = system: Pseudomonas aeruginosa; experiment: Antibacterial activity against Pseudomonas aeruginosa ATCC 27853 after 24 hrs by broth micro dilution method; format: functional; conditions: ATCC 27853, 24 h
[7] = system: Kluyveromyces marxianus; experiment: Antifungal activity against Kluyveromyces fragilis NRRL 2415 after 24 hrs by broth micro dilution method; format: functional; conditions: NRRL 2415, 24 h
In short: (§1)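 Broth microdilution was run in cation-adjusted Mueller Hinton Broth. Compounds were dissolved in DMSO at 2 mg mL^-1 and serially diluted two-fold. Yeast precultures were grown in Malt Extract Broth for 48 h. The final inoculum was about 10⁶ cfu mL^-1, and plates were incubated at 37 °C for 24 h. The MIC was read from this series.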

[8] = system: Hanseniaspora guilliermondii; experiment: Antifungal activity against Hanseniaspora guilliermondii DSM 3432 after 24 hrs by broth micro dilution method; format: functional; conditions: DSM 3432, 24 h; in short: as §1
[9] = Cytotoxicity against human 23132/87 cells assessed as cell viability at 0.1 uM after 24 hrs by MTT assay; format: functional; conditions: 23132-87, 24 h, read-out: Activity
In short: (§2)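 Cells were seeded at 3.10³–5.10³ per well in RPMI 1640 with 10% FBS, 4 mM L-glutamine and penicillin/streptomycin, then held 24 h at 37 °C under 5% CO₂. Ligands (DMSO, final 0.5% v/v) were added at 0.1–100 for 24 or 48 h. MTT was added for 4 h and dissolved in 50% DMF/5% SDS. A570 was read, and cytotoxicity was calculated as 100×(OD treated/OD untreated).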

[10] = Cytotoxicity against human 23132/87 cells assessed as cell viability at 10 uM after 24 hrs by MTT assay; format: functional; conditions: 23132-87, 24 h, read-out: Activity; in short: as §2
[11] = Cytotoxicity against human 23132/87 cells assessed as cell viability at 0.1 uM after 48 hrs by MTT assay; format: functional; conditions: 23132-87, 48 h, read-out: Activity; in short: as §2
[12] = Cytotoxicity against human 23132/87 cells assessed as cell viability at 1 uM after 48 hrs by MTT assay; format: functional; conditions: 23132-87, 48 h, read-out: Activity; in short: as §2
[13] = Cytotoxicity against human 23132/87 cells assessed as cell viability at 100 uM after 48 hrs by MTT assay; format: functional; conditions: 23132-87, 48 h, read-out: Activity; in short: as §2
[14] = system: A549; experiment: Cytotoxicity against human A549 cells assessed as cell viability at 10 uM after 24 hrs by MTT assay; format: functional; conditions: A549, 24 h, read-out: Activity; in short: as §2
[15] = system: A549; experiment: Cytotoxicity against human A549 cells assessed as cell viability at 100 uM after 24 hrs by MTT assay; format: functional; conditions: A549, 24 h, read-out: Activity; in short: as §2
[16] = system: A549; experiment: Cytotoxicity against human A549 cells assessed as cell viability at 0.1 uM after 48 hrs by MTT assay; format: functional; conditions: A549, 48 h, read-out: Activity; in short: as §2
[17] = system: A549; experiment: Cytotoxicity against human A549 cells assessed as cell viability at 1 uM after 48 hrs by MTT assay; format: functional; conditions: A549, 48 h, read-out: Activity; in short: as §2
[18] = system: A549; experiment: Cytotoxicity against human A549 cells assessed as cell viability at 100 uM after 48 hrs by MTT assay; format: functional; conditions: A549, 48 h, read-out: Activity; in short: as §2
[19] = system: 23132-87; experiment: Induction of apoptosis in human 23132/87 cells assessed as DNA fragmentation at 100 uM after 24 hrs by DNA fragmentation assay; format: functional, cell-based
In short: (§3)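 10 × 10⁴ cells were seeded in 6-well plates and treated with ligand for 24 h. Cells were then collected and washed in PBS, and DNA was extracted with a kit. Extracts were run on 1.5% agarose alongside a 100 bp marker, an untreated control and DMSO-treated controls, and ladders were visualized under UV.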

[20] = system: A549; experiment: Induction of apoptosis in human A549 cells assessed as DNA fragmentation at 100 uM after 24 hrs by DNA fragmentation assay; format: functional, cell-based; in short: as §3
[21] = system: 23132-87; experiment: Induction of apoptosis in human 23132/87 cells assessed as change in nuclear appearance at 100 uM after 24 hrs by hoechst nuclear staining; format: functional, cell-based
In short: (§4)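 Cells grown in 6-well plates were treated for 24 h, washed three times in PBS and fixed in ice-cold methanol for 10 min. They were stained with Hoechst 33258 for 5 min, destained in double-distilled water for 5 min and examined by fluorescence microscopy. Untreated and DMSO-treated cells served as controls.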

[22] = system: A549; experiment: Induction of apoptosis in human A549 cells assessed as change in nuclear appearance at 100 uM after 24 hrs by hoechst nuclear staining; format: functional, cell-based; in short: as §4
[23] = system: Calf thymus DNA; experiment: Binding affinity to calf thymus DNA assessed as change in electromagnetic spectrum at 500 uM by UV-vis spectroscopy; format: nucleic-acid assay; conditions: Bos taurus
In short: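 CT-DNA was prepared in ddH₂O and judged protein-free by an A260/A280 ratio of 1.8:1. UV–visible absorption spectra of the DNA solution were recorded without ligand and with increasing ligand amounts.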

[24] = system: Escherichia coli; experiment: Antibacterial activity against Escherichia coli ATCC 11230 after 24 hrs by agar disk diffusion assay; format: functional
In short: (§5)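 Disk diffusion with sterile 6 mm discs loaded with DMSO solutions of the test agents and placed on inoculated agar. Bacteria were pre-grown in Nutrient Broth at 30 °C for 24 h, and plates were incubated at 35 °C for 24 h. Each plate carried a reference antibiotic disc matched to the organism, and a DMSO-only solvent control was run.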

[25] = system: Staphylococcus aureus; experiment: Antibacterial activity against Staphylococcus aureus ATCC 6538 after 24 hrs by agar disk diffusion assay; format: functional; in short: as §5
[26] = system: Bacillus cereus; experiment: Antibacterial activity against Bacillus cereus ATCC 7064 after 24 hrs by agar disk diffusion assay; format: functional; in short: as §5
[27] = system: Micrococcus luteus; experiment: Antibacterial activity against Micrococcus luteus La 2971 after 24 hrs by agar disk diffusion assay; format: functional; in short: as §5
[28] = system: Proteus vulgaris; experiment: Antibacterial activity against Proteus vulgaris ATCC 8427 after 24 hrs by agar disk diffusion assay; format: functional; in short: as §5
[29] = system: Mycolicibacterium smegmatis; experiment: Antibacterial activity against Mycobacterium smegmatis CCM 2067 after 24 hrs by agar disk diffusion assay; format: functional; in short: as §5
[30] = system: Pseudomonas aeruginosa; experiment: Antibacterial activity against Pseudomonas aeruginosa ATCC 27853 after 24 hrs by agar disk diffusion assay; format: functional; in short: as §5
[31] = system: Kluyveromyces marxianus; experiment: Antifungal activity against Kluyveromyces fragilis NRRL 2415 after 72 hrs by agar disk diffusion assay; format: functional
In short: (§6)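 Sterile 6 mm paper discs were loaded with ligand solution freshly prepared in DMSO and placed on inoculated agar. The inoculum came from broth cultures: bacteria in Nutrient Broth at 30 °C for 24 h, yeasts in Malt Extract Broth for 48 h. Plates were incubated at 35 °C for 24 h (bacteria) or 25 °C for 72 h (yeasts). A DMSO solvent control and a reference antibiotic disc were included on each plate.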

[32] = system: Candida albicans; experiment: Antifungal activity against Candida albicans ATCC 10231 after 72 hrs by agar disk diffusion assay; format: functional; in short: as §6
[33] = system: Debaryomyces hansenii; experiment: Antifungal activity against Debaryomyces hansenii DSM 70238 after 72 hrs by agar disk diffusion assay; format: functional; in short: as §6

SMILES: O=C1CCSSCCC(=O)Nc2nc(nc(-c3ccccc3)n2)NC(=O)CCSSCCC(=O)Nc2nc(nc(-c3ccccc3)n2)N1
- MIC [1]: 25 µg/mL (≈ 34.6 µM)
- MIC [2]: 12.5 µg/mL (≈ 17.3 µM)
- MIC [3]: 6.25 µg/mL (≈ 8.65 µM)
- MIC [4]: 6.25 µg/mL (≈ 8.65 µM)
- MIC [5]: 25 µg/mL (≈ 34.6 µM)
- MIC [6]: 25 µg/mL (≈ 34.6 µM)
- MIC [7]: 1.56 µg/mL (≈ 2.16 µM)
- MIC [8]: 1.56 µg/mL (≈ 2.16 µM)
- viability at 0.1 µM [9]: > 86%
- viability at 10 µM [10]: > 86%
- viability at 0.1 µM [11]: > 86%
- viability at 1 µM [12]: > 86%
- viability at 100 µM [13]: > 86%
- viability at 10 µM [14]: > 86%
- viability at 100 µM [15]: > 86%
- viability at 0.1 µM [16]: > 86%
- viability at 1 µM [17]: > 86%
- viability at 100 µM [18]: > 86%
- Activity [19]: inactive
- Activity [20]: inactive
- Activity [21]: inactive
- Activity [22]: inactive
- Activity [23]: inactive
- inhibition zone (IZ) [24]: 10 mm
- inhibition zone (IZ) [25]: 12 mm
- inhibition zone (IZ) [26]: 15 mm
- inhibition zone (IZ) [27]: 17 mm
- inhibition zone (IZ) [28]: 13 mm
- inhibition zone (IZ) [29]: 11 mm
- inhibition zone (IZ) [30]: 11 mm
- inhibition zone (IZ) [31]: 21 mm
- inhibition zone (IZ) [32]: 19 mm
- inhibition zone (IZ) [33]: 22 mm

SMILES: O=C1CSCC(=O)Nc2nc(nc(-c3ccccc3)n2)NC(=O)CSCC(=O)Nc2nc(nc(-c3ccccc3)n2)N1
- MIC [1]: 25 µg/mL (≈ 41.5 µM)
- MIC [2]: 12.5 µg/mL (≈ 20.7 µM)
- MIC [3]: 12.5 µg/mL (≈ 20.7 µM)
- MIC [4]: 6.25 µg/mL (≈ 10.4 µM)
- MIC [5]: 25 µg/mL (≈ 41.5 µM)
- MIC [6]: 50 µg/mL (≈ 83 µM)
- MIC [7]: 6.25 µg/mL (≈ 10.4 µM)
- MIC [8]: 1.56 µg/mL (≈ 2.59 µM)
- viability at 0.1 µM [9]: > 86%
- viability at 10 µM [10]: > 86%
- viability at 0.1 µM [11]: > 86%
- viability at 1 µM [12]: > 86%
- viability at 100 µM [13]: > 86%
- viability at 10 µM [14]: > 86%
- viability at 100 µM [15]: > 86%
- viability at 0.1 µM [16]: > 86%
- viability at 1 µM [17]: > 86%
- viability at 100 µM [18]: > 86%
- Activity [19]: inactive
- Activity [20]: inactive
- Activity [21]: inactive
- Activity [22]: inactive
- Activity [23]: inactive
- inhibition zone (IZ) [24]: 10 mm
- inhibition zone (IZ) [25]: 12 mm
- inhibition zone (IZ) [26]: 14 mm
- inhibition zone (IZ) [27]: 14 mm
- inhibition zone (IZ) [28]: 12 mm
- inhibition zone (IZ) [29]: 10 mm
- inhibition zone (IZ) [30]: 9 mm
- inhibition zone (IZ) [31]: 15 mm
- inhibition zone (IZ) [32]: 16 mm
- inhibition zone (IZ) [33]: 18 mm
